By IC50 is commonly meant the concentration that inhibits the measured activity by half. A lower IC50 goes with greater potency in that assay.

Common to all, as to assay type: functional, cell-based
Assay [1] in a line: Antiproliferative activity against human WM793B cells after 72 hrs by MTT assay. The method, boiled down: (§1)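 MTT viability assay. Cells grown in RPMI-1640 with 10% heat-inactivated FBS, L-glutamine and 1% penicillin/streptomycin, used within 20 passages. Seeded at 5×10^3 cells/well, left overnight at 37 °C, then exposed to final concentrations of 0.005–50 µM (0.1% DMSO) for up to 72 h. MTT added for 3 h, formazan dissolved in DMSO, absorbance read at 550 nm. IC50 derived relative to untreated controls.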
Background: Formazan colour is commonly taken as a measure of viable cells.

Assay [2] has as its system K562. In words: Antiproliferative activity against human K562 cells after 72 hrs by MTT assay. As to conditions: K562, 72 h.
Assay [3] relates to HCT-116. As to the kind of experiment: Antiproliferative activity against human HCT116 cells after 72 hrs by MTT assay. The settings on record: HCT-116, 72 h. Put shortly: as §1
Assay [4] concerns MCF7. In words: Antiproliferative activity against human MCF7 cells after 72 hrs by MTT assay. As to conditions: MCF7, 72 h. Put shortly: as §1
Assay [5] has as its system A2780. In words: Antiproliferative activity against human A2780 cells after 72 hrs by MTT assay. The settings on record: A2780, 72 h. The method, boiled down: as §1

Consider `Cc1ccc2nc3nc(NCc4ccc(CN5CCCCC5)cc4)[nH]c(=O)c3cc2c1`, for which the IC50 came out at 11 µM in assay [1]; 15.9 µM in assay [2]; 7.23 µM in assay [3]; 2.34 µM in assay [4]; 1.52 µM in assay [5].

Regarding `Cc1ccc2nc3nc(NCCO)[nH]c(=O)c3cc2c1`, the IC50 in assay [4] was found to be 0.17 µM.

Regarding `COc1ccc(CCN2CCC(Nc3nc4nc5ccc(OC)cc5nc4c(=O)[nH]3)CC2)cc1`, the IC50 came to 33.1 µM in assay [1]; 17.3 µM in assay [2]; 0.93 µM in assay [3]; 0.8 µM in assay [4]; 0.9 µM in assay [5].

Regarding `O=c1[nH]c(NCc2ccc(CN3CCOCC3)cc2)nc2nc3ccccc3nc12`, the concentration for half-maximal inhibition (IC50) in assay [1] was greater than 50 µM; in assay [2], greater than 50 µM; in assay [3], 1.53 µM; in assay [4] it was 1.49 µM; in assay [5], 2.01 µM.

For the compound `COc1ccc2nc3nc(NC(C)c4ccccc4)[nH]c(=O)c3nc2c1` (stereo not given), the IC50 in assay [1] was greater than 50 µM; in assay [2], greater than 50 µM; in assay [3] it was 5.78 µM; in assay [4], 5.73 µM; in assay [5], 4.83 µM.

On to `COc1ccc2nc3nc(NCc4ccc(CN5CCOCC5)cc4)[nH]c(=O)c3cc2c1`, for which the IC50 in assay [1] was 49.1 µM; in assay [2], 23.2 µM; in assay [3] it was 5.22 µM; in assay [4] it was 3.13 µM; in assay [5], 2.89 µM.

Consider `CS(=O)(=O)CCNCc1ccc(-c2ccc3ncnc(Nc4ccc(OCc5cccc(F)c5)c(Cl)c4)c3c2)o1` [LAPATINIB], for which the IC50 in assay [3] turned out to be 10.1 µM; in assay [4], 6.8 µM; in assay [5] it was 10.4 µM.

In assay [4], `CSc1nc2nc3ccc(C)cc3cc2c(=O)[nH]1` returned an IC50 of 1.79 µM. That is a single-digit micromolar value.

The values are drawn from ChEMBL document CHEMBL4152228, “Structural-based design, synthesis, and antitumor activity of novel alloxazine analogues with potential selective kinase inhibition” (Eur J Med Chem, 2018).
